Read-outs that look alike come from different tables or passages of the source.
How the values were obtained:
NF-kB pathway = settings: mouse RAW264.7 macrophages; cited from earlier work
IKKβ = settings: cited from earlier work
[1] = athymic nude mice, cited from earlier work
[2] = system: SCC Tu212 xenograft tumors; settings: cited from earlier work
osteoclastogenesis = settings: in vitro; cited from earlier work
MiPaPc xenografts = settings: 10 and 20 mg/kg i.p., ref Manuscripts in preparation 2013; cited from earlier work
[3] = system: osteoblastic differentiation and mineralization; settings: in vitro, associated with Smad signaling; cited from earlier work
[4] = EF-24 stability in human plasma; type: in vitro ADME; settings: for half-life at 31.25 nM / half-life at 1000 nM: human, plasma, Half-life in plasma
Summary of the method: (§1)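 Test compound at 31.25 or 1000 nM was held in plasma at 4°C and 37°C for 24 h. Plasmas: mouse and rat from heparin-CPD blood, dog heparinised, human from healthy volunteers. Aliquots at 5, 15 and 30 min and 1, 2, 4, 6 and 24 h went into silanized tubes, were frozen at −20°C, then protein-precipitated with methanol. Samples were quantified by LC/MS/MS (m/z 312→149) against an internal standard. Half-lives were derived from loss over time.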

[5] = EF-24 stability in mouse plasma; type: in vitro ADME; settings: for Half-life in plasma: mouse plasma, 4°
Summary of the method: as §1

[6] = EF-24 stability in rat plasma; type: in vitro ADME; settings: for Half-life in plasma: 4°
Summary of the method: as §1

[7] = EF-24 stability in dog plasma; type: in vitro ADME; settings: for Half-life in plasma: dog plasma, 4°
Summary of the method: as §1

[8] = Partition ratio and stability in fresh mouse whole blood; type: in vitro ADME; settings: 24-hour incubation in whole blood at 37°C
Summary of the method: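 Fresh mouse whole blood (heparin in citrate-phosphate-dextrose) was spiked in silanized amber vials and kept on ice or at 37°C for 24 h. On ice, aliquots were taken at 0, 5, 15, 30, 60, 120 and 240 min. Red cells were pelleted at 10,000 rpm for 3 min, and plasma was frozen at −20°C before LC/MS/MS. For partitioning, equal amounts (3.9–2000 nM) went into plasma and whole blood.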

human serum albumin = human serum albumin (Homo sapiens, UniProt P02768); experiment: Binding to human serum albumin by ultracentrifugation; settings: human serum albumin 40 mg/ml in phosphate buffered saline, pH 7.4
Summary of the method: (§2)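 Ultracentrifugation binding assay. Matrices were thawed mouse, rat, dog or human plasma, human serum albumin (40 mg/ml in PBS, pH 7.4) or α1-acid glycoprotein (1 mg/ml). Samples were incubated 30 min at 37°C, then spun at 90,000 rpm for 3 h at 4°C. Drug was measured by LC/MS/MS before and after spinning, with upper supernatant taken as unbound. Supernatant protein-free status was confirmed by DC protein assay. Binding was calculated from percent recovered.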

[9] = system: human α1-acid glycoprotein; experiment: Binding to α1-acid glycoprotein by ultracentrifugation; settings: α1-acid glycoprotein 1 mg/ml
Summary of the method: as §2

[10] = Pharmacokinetics in male CD2F1 mice; type: in vivo, mouse; settings: for Bioavailability: by comparison of AUC values
Summary of the method: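 Male CD2F1 mice (19–26 g) received 10 mg/kg in D5W:DMSO (9:1) by tail-vein i.v., i.p. or oral gavage. Cardiac-puncture blood was drawn under methoxyflurane, two mice per time point, at 3–240 min (i.v.) or 3–480 min (i.p., oral). Plasma was analysed by LC/MS/MS. Half-life came from compartmental and AUC/CL from noncompartmental analysis of mean concentrations, bioavailability from AUC ratios. Urine was pooled over 24 h after 25 or 32 mg/kg i.v.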

[11] = NADPH-dependent metabolism in mouse liver microsomes; type: in vitro ADME; settings: 10 μM, 15-minute incubation
Summary of the method: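 Liver microsomes came from male CD2F1 mice, untreated or given phenobarbital (80 mg/kg) or 3-methylcholanthrene (20 mg/kg) i.p. for 3 days. Microsomes were isolated on day 4 by differential centrifugation. Test compound at 10 µM was incubated at 37°C with 0.2–1 mg/ml protein, 1.0 mM NADPH, 5 mM MgCl2 and 100 mM potassium phosphate, pH 7.4, for 15 min. Controls lacked NADPH. Reactions were stopped with ice-cold methanol, and remaining drug was measured by LC/MS/MS.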

[12] = NADPH-dependent metabolism in human liver microsomes; type: in vitro ADME; settings: 10 μM, 120 minutes (Fig 4 legend)
Summary of the method: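 Pooled human liver microsomes came from livers unsuitable for transplantation. They were preincubated 2 min in 100 mM potassium phosphate (pH 7.4), 5 mM MgCl2 ± 1.0 mM NADPH at 37°C. Reactions were started with test compound (10 µM) at 0.2–1 mg/ml protein and ran 120 min. NADPH-free incubations served as controls. Reactions were quenched with ice-cold methanol (2:1), and remaining drug was quantified by LC/MS/MS.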

[13] = Light sensitivity during assay development; type: physicochemical; settings: second peak prevented by aluminum foil or amber vials
[14] = system: NCI anti-cancer cell line screen; settings: read-out: Mean GI50; cited from earlier work
[15] = system: HCT-116 human colon tumor xenograft; settings: cited from earlier work
[16] = 10 mg/kg, intraperitoneal, male CD2F1 mice
[17] = 10 mg/kg, oral, male CD2F1 mice
[18] = male, CD2F1, mouse, plasma, ip, 10 mg/kg
[19] = male, CD2F1, mouse, plasma, iv, 10 mg/kg
[20] = male, CD2F1, mouse, plasma, po, 10 mg/kg

human serum albumin, sequence (P02768 25-609): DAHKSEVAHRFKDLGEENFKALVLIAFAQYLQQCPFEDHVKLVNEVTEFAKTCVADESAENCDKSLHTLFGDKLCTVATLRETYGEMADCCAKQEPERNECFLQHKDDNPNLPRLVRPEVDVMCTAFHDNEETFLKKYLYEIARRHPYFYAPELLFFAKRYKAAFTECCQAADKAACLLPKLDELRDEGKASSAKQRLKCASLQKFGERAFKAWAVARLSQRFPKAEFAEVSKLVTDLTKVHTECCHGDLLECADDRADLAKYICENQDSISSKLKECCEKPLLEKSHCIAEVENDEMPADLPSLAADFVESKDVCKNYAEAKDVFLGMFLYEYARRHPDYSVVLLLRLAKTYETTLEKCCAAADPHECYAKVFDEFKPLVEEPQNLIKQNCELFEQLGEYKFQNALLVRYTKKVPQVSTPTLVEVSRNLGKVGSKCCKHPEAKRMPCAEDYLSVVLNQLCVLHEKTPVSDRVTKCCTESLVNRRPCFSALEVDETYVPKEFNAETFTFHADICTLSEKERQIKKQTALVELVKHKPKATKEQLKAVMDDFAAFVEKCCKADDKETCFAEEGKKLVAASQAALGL

For O=C1C(=Cc2ccccn2)CNCC1=Cc1ccccn1 [EF31, 3,5-Bis(2-pyridinylmethylidene)-4piperidone], the “Fold more potent blocker of NF-kB pathway activity than EF24” value (NF-kB pathway) is given as 7 fold, the “Fold more potent blocker of NF-kB pathway activity than curcumin” value (NF-kB pathway) is given as over 10 fold and the “Fold more effective inhibition of IKKβ vs. EF24” value (IKKβ) is given as ~ 65 fold. For the same compound, the “Average AUC(0-∞)” value ([1]; 15 mg/kg i.p.) was 3386 h x ng mL^−1, the “Average AUC(0-∞)” value ([1]; 25 mg/kg i.p.) was 7769 h x ng mL^−1 and the “Effect on xenograft tumors” value ([2]; 15 and 25 mg/kg i.p.) was “dose-response”. The “Effect on osteoclastogenesis as compared with curcumin” value (osteoclastogenesis) was “suppressive effect”.
For CN1C/C(=C\c2ccccn2)C(=O)/C(=C/c2ccccn2)C1 [UBS-109], the Effect on xenografts ([2]; 50, 100 and 150 mg/kg p.o., ref Manuscripts in preparation 2013) is listed as “dose response”, the Effect on xenografts (MiPaPc xenografts) is listed as “dose response” and the “Effect on osteoclastogenesis as compared with curcumin” value (osteoclastogenesis) is listed as “suppressive effect”. For the same compound, the “Effect on osteoblastic differentiation and mineralization” value [3] was “unique stimulatory effect”.
In the case of CC(=O)O.O=C1C(=Cc2ccccc2F)CNCC1=Cc1ccccc1F [EF-24, 3,5-bis[(2-fluorophenyl)methylene]-4-piperidinone acetate], the Stability in plasma ([4]; 24-hour period) is reported as “stable”, the half-life at 31.25 nM ([4]; 4°) is reported as 84 h and the half-life at 31.25 nM ([4]; 37°) is reported as 79 h. For the same compound, the half-life at 1000 nM ([4]; 4°) was 100 h, the half-life at 1000 nM ([4]; 37°) was 58 h and the Half-life in plasma ([5]; 31.25 nM) was “Stable”. The Half-life in plasma ([5]; 1000 nM) was “Stable”, the half-life ([5]; mouse, plasma) was 11 h and the half-life at 31.25 nM ([5]; mouse, plasma) was 12 h. The half-life at 1000 nM ([5]; mouse, plasma) was 10 h, the Half-life in plasma ([6]; rat plasma, 31.25 nM) was “Stable” and the Half-life in plasma ([6]; rat plasma, 1000 nM) was “Stable”. The Stability in plasma ([6]; rat plasma, 24-hour period) was “stable”, the half-life at 31.25 nM ([6]; rat, plasma) was 50 h and the half-life at 1000 nM ([6]; rat, plasma) was 66 h. The Half-life in plasma ([7]; 31.25 nM) was “Stable”, the Half-life in plasma ([7]; 1000 nM) was “Stable” and the half-life ([7]; dog, plasma) was 35 h. For the same compound, the half-life at 31.25 nM ([7]; dog, plasma) was 36 h, the half-life at 1000 nM ([7]; dog, plasma) was 33 h and the “Stability in whole blood” value [8] was “Multi-exponential loss”. For the same compound, the Percent bound (human serum albumin) was 95-100%, the Percent bound [9] was under 20% and the “Time of secondary peak concentration” value ([10]; 10 mg/kg, i.p., male CD2F1 mice, plasma) was 360 min. The Peak plasma concentration ([10]; 10 mg/kg, i.v., male CD2F1 mice) was 2.5 µM, the Bioavailability ([10]; 10 mg/kg, intraperitoneal) was 34.7% and the t1/2z [10, 16] was 3.65 h. For the same compound, the t1/2α [10, 16] was 8.9 min, the Cmax ([10]; 10 mg/kg, intraperitoneal, male CD2F1 mice, plasma) was 833 nM and the t1/2α ([10]; 10 mg/kg, intravenous, male CD2F1 mice) was 0.4 min. It also gave a Bioavailability ([10]; 10 mg/kg, oral) of 60.1%, a t1/2z [10, 17] of 2.95 h and a t1/2α [10, 17] of 3.3 min. It also gave a Cmax ([10]; 10 mg/kg, oral, male CD2F1 mice, plasma) of 882 nM, an AUC [10, 18] of 0.346 µM·h and a Tmax [10, 18] of 3 min. It also gave a half-life ([10]; male, CD2F1, mouse, plasma, ip, 10 mg/kg, t1/2z, intraperitoneal, male CD2F1 mice) of about 3.33 h, an AUC [10, 19] of 0.996 µM·h and a Tmax [10, 19] of 2.7 min. The Vd [10, 19] was 4.85 L/kg, the clearance [10, 19] was 482 mL/min/kg and the Cmax ([10]; male, CD2F1, mouse, plasma, iv, 10 mg/kg, Cmax, male CD2F1 mice) was 2490 nM. For the same compound, the half-life ([10]; male, CD2F1, mouse, plasma, iv, 10 mg/kg, t1/2z (terminal elimination half-life), male CD2F1 mice) was 1.23 h, the half-life ([10]; male, CD2F1, mouse, plasma, iv, 10 mg/kg, t1/2β, male CD2F1 mice) was 0.09 h and the AUC [10, 20] was 0.599 µM·h. For the same compound, the Tmax [10, 20] was 3 min, the half-life ([10]; male, CD2F1, mouse, plasma, po, 10 mg/kg, t1/2z, male CD2F1 mice) was about 3.33 h and the “EF-24 in 24-hour pooled urine” value ([10]; mice administered 25 mg/kg or 32 mg/kg intravenously) was “not detected”. The “EF-24 consumed by NADPH-dependent metabolism” value (“EF-24 consumed” for short) ([11]; liver microsomes from 3MC-pretreated mice) was 54%, the “EF-24 consumed” value ([11]; liver microsomes from PB-pretreated mice) was 41% and the “EF-24 consumed” value ([11]; liver microsomes from untreated mice) was 40%. The “EF-24 consumed” value [12] was over 70%, the Stability to light [13] was “light sensitivity” and the GI50 [14] was 700 nM. The “Tumor growth in vivo” value ([15]; dose of 200 μg/kg) was “inhibited tumor growth” and the “Growth of HCT-116 human colon tumor xenograft” value ([15]; mice, little apparent toxicity, no reference given) was “potent growth inhibition”.

— publication PMC4392893 (Cancer chemotherapy and pharmacology, 2014)
